In ChEMBL document CHEMBL3588803, “Design, synthesis and pharmacology of 1,1-bistrifluoromethylcarbinol derivatives as liver X receptor β-selective agonists” (Bioorg Med Chem Lett, 2015):

How the values were obtained:
[1] = tested on: Hamster; assay: Increase in ABCG5 gene expression in Bio F1B hamster intestine at 10 mg/kg, po; format: functional, Cricetinae
[2] = Plasma concentration in CE-2 chow diet-fed golden Syrian hamster at 100 mg/kg, po after 24 hrs by HPLC-LC-MS/MS method; format: ADME, organism-based, Mesocricetus auratus
Summary of the method: (§1)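 Hamsters on chow diet received a single oral dose of 100 mg/kg. Heparin plasma was drawn from a forearm vein at 0.5, 1, 2, 3, 4, 6, 8, 10 and 24 h after dosing. Concentrations of parent drug and its carboxylic acid metabolite were measured in plasma.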

[3] = tested on: Hamster; assay: Hypolipidemic effect in Bio F1B hamster fed with high fat and cholesterol diet assessed as HDL-cholesterol level at 100 mg/kg, po relative to control; format: functional, Cricetinae
[4] = tested on: Hamster; assay: Hypolipidemic effect in Bio F1B hamster fed with high fat and cholesterol diet assessed as HDL-cholesterol level at 10 mg/kg, po relative to control; format: functional, Cricetinae
[5] = tested on: Hamster; assay: Increase in ABCG8 gene expression in Bio F1B hamster intestine at 30 mg/kg, po; format: functional, Cricetinae
Summary of the method: (§2)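 Bio F1B hamsters were fed a high-fat, high-cholesterol diet and dosed orally. Gene expression was measured in intestine (ABCA1, ABCG5, ABCG8) and in peripheral blood (ABCA1).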

[6] = Plasma concentration in CE-2 chow diet-fed golden Syrian hamster assessed as 4-(4-(1,1,1,3,3,3-Hexafluoro-2-hydroxypropan-2-yl)-2,6-di-n-propylphenoxy)-butanoic acid level at 100 mg/kg, po after 0.5 hrs by HPLC-LC-MS/MS method; format: ADME, organism-based, Mesocricetus auratus; conditions: in vivo; summary of the method: as §1
[7] = Plasma concentration in CE-2 chow diet-fed golden Syrian hamster at 100 mg/kg, po after 1 hr by HPLC-LC-MS/MS method; format: ADME, organism-based, Mesocricetus auratus; summary of the method: as §1
[8] = tested on: Hamster; assay: Hypolipidemic effect in Bio F1B hamster fed with high fat and cholesterol diet assessed as lipid-accumulation area in aortic arch at 10 mg/kg, po relative to control; format: functional, Cricetinae
[9] = Plasma concentration in CE-2 chow diet-fed golden Syrian hamster at 100 mg/kg, po after 3 hrs by HPLC-LC-MS/MS method; format: ADME, organism-based, Mesocricetus auratus; summary of the method: as §1
[10] = tested on: Hamster; assay: Hypolipidemic effect in Bio F1B hamster fed with high fat and cholesterol diet assessed as total cholesterol level at 10 mg/kg, po relative to control; format: functional, Cricetinae
[11] = Plasma concentration in CE-2 chow diet-fed golden Syrian hamster assessed as 4-(4-(1,1,1,3,3,3-Hexafluoro-2-hydroxypropan-2-yl)-2,6-di-n-propylphenoxy)-butanoic acid level at 100 mg/kg, po after 2 hrs by HPLC-LC-MS/MS method; format: ADME, organism-based, Mesocricetus auratus; conditions: in vivo; summary of the method: as §1
[12] = Plasma concentration in CE-2 chow diet-fed golden Syrian hamster at 100 mg/kg, po after 8 hrs by HPLC-LC-MS/MS method; format: ADME, organism-based, Mesocricetus auratus; summary of the method: as §1
[13] = Plasma concentration in CE-2 chow diet-fed golden Syrian hamster at 100 mg/kg, po after 2 hrs by HPLC-LC-MS/MS method; format: ADME, organism-based, Mesocricetus auratus; summary of the method: as §1
[14] = tested on: Hamster; assay: Increase in ABCG5 gene expression in Bio F1B hamster intestine at 100 mg/kg, po; format: functional, Cricetinae; summary of the method: as §2
[15] = tested on: Hamster; assay: Increase in ABCG5 gene expression in Bio F1B hamster intestine at 30 mg/kg, po; format: functional, Cricetinae; summary of the method: as §2
[16] = tested on: Syrian golden hamster; assay: Drug metabolism in CE-2 chow diet-fed golden Syrian hamster assessed as 4-(4-(1,1,1,3,3,3-Hexafluoro-2-hydroxypropan-2-yl)-2,6-di-n-propylphenoxy)-butanoic acid formation at 100 mg/kg, po after 0.5 to 24 hrs by HPLC-LC-MS/MS method; format: ADME, organism-based, Mesocricetus auratus; conditions: in vivo; summary of the method: as §1
[17] = tested on: Hamster; assay: Effect in lipid profiles in Bio F1B hamster fed with high fat and cholesterol diet assessed as triglyceride level at 100 mg/kg, po relative to control; format: organism-based; conditions: cricetinae, in vivo
[18] = tested on: Hamster; assay: Increase in ABCG8 gene expression in Bio F1B hamster intestine at 10 mg/kg, po; format: functional, Cricetinae
[19] = tested on: Hamster; assay: Effect in lipid profiles in Bio F1B hamster fed with high fat and cholesterol diet assessed as triglyceride level at 10 mg/kg, po relative to control; format: organism-based; conditions: cricetinae, in vivo
[20] = tested on: Hamster; assay: Hypolipidemic effect in Bio F1B hamster fed with high fat and cholesterol diet assessed as total cholesterol level at 100 mg/kg, po relative to control; format: functional, Cricetinae
[21] = Plasma concentration in CE-2 chow diet-fed golden Syrian hamster at 100 mg/kg, po after 4 hrs by HPLC-LC-MS/MS method; format: ADME, organism-based, Mesocricetus auratus; summary of the method: as §1
[22] = tested on: Hamster; assay: Hypolipidemic effect in Bio F1B hamster fed with high fat and cholesterol diet assessed as LDL-cholesterol level at 30 mg/kg, po relative to control; format: functional, Cricetinae
[23] = tested on: Hamster; assay: Increase in ABCA1 gene expression in Bio F1B hamster peripheral blood at 30 mg/kg, po; format: functional, Cricetinae; summary of the method: as §2
[24] = tested on: Hamster; assay: Increase in ABCG8 gene expression in Bio F1B hamster intestine at 100 mg/kg, po; format: functional, Cricetinae; summary of the method: as §2
[25] = tested on: Hamster; assay: Hypolipidemic effect in Bio F1B hamster fed with high fat and cholesterol diet assessed as LDL-cholesterol level at 100 mg/kg, po relative to control; format: functional, Cricetinae
[26] = Plasma concentration in CE-2 chow diet-fed golden Syrian hamster at 100 mg/kg, po after 6 hrs by HPLC-LC-MS/MS method; format: ADME, organism-based, Mesocricetus auratus; summary of the method: as §1
[27] = tested on: Hamster; assay: Hypolipidemic effect in Bio F1B hamster fed with high fat and cholesterol diet assessed as LDL-cholesterol level at 10 mg/kg, po relative to control; format: functional, Cricetinae
[28] = tested on: Hamster; assay: Increase in ABCA1 gene expression in Bio F1B hamster peripheral blood at 100 mg/kg, po; format: functional, Cricetinae; summary of the method: as §2
[29] = Plasma concentration in CE-2 chow diet-fed golden Syrian hamster assessed as 4-(4-(1,1,1,3,3,3-Hexafluoro-2-hydroxypropan-2-yl)-2,6-di-n-propylphenoxy)-butanoic acid level at 100 mg/kg, po after 10 hrs by HPLC-LC-MS/MS method; format: ADME, organism-based, Mesocricetus auratus; conditions: in vivo; summary of the method: as §1
[30] = tested on: Hamster; assay: Hypolipidemic effect in Bio F1B hamster fed with high fat and cholesterol diet assessed as total cholesterol level at 30 mg/kg, po relative to control; format: functional, Cricetinae
[31] = Plasma concentration in CE-2 chow diet-fed golden Syrian hamster at 100 mg/kg, po after 10 hrs by HPLC-LC-MS/MS method; format: ADME, organism-based, Mesocricetus auratus; summary of the method: as §1
[32] = tested on: Hamster; assay: Increase in ABCA1 gene expression in Bio F1B hamster intestine at 30 mg/kg, po; format: functional, Cricetinae; summary of the method: as §2
[33] = Plasma concentration in CE-2 chow diet-fed golden Syrian hamster assessed as 4-(4-(1,1,1,3,3,3-Hexafluoro-2-hydroxypropan-2-yl)-2,6-di-n-propylphenoxy)-butanoic acid level at 100 mg/kg, po after 1 hr by HPLC-LC-MS/MS method; format: ADME, organism-based, Mesocricetus auratus; conditions: in vivo; summary of the method: as §1
[34] = tested on: Hamster; assay: Effect in lipid profiles in Bio F1B hamster fed with high fat and cholesterol diet assessed as triglyceride level at 30 mg/kg, po relative to control; format: organism-based; conditions: cricetinae, in vivo
[35] = Cmax in CE-2 chow diet-fed golden Syrian hamster at 100 mg/kg, po after 6 hrs by HPLC-LC-MS/MS method; format: ADME, organism-based, Mesocricetus auratus; parameters: dose 100 mg/kg, route oral; conditions: in vivo; summary of the method: as §1
[36] = tested on: Hamster; assay: Hypolipidemic effect in Bio F1B hamster fed with high fat and cholesterol diet assessed as lipid-accumulation area in aortic arch at 30 mg/kg, po relative to control; format: functional, Cricetinae
[37] = tested on: Hamster; assay: Hypolipidemic effect in Bio F1B hamster fed with high fat and cholesterol diet assessed as HDL-cholesterol level at 30 mg/kg, po relative to control; format: functional, Cricetinae

concentration at 24 h [2]: 100 nM | Cp [6]: 52 ng/mL | concentration at 1 h [7]: 490 nM | concentration at 3 h [9]: 290 nM | Cp [11]: 375 ng/mL | concentration at 8 h [12]: 420 nM | concentration at 2 h [13]: 320 nM | Drug metabolism [16]: metabolite_detected | Activity [17]: 112% | Activity [19]: 97% | concentration at 4 h [21]: 290 nM | concentration at 6 h [26]: 630 nM | Cp [29]: 560 ng/mL | concentration at 10 h [31]: 110 nM | Cp [33]: 202 ng/mL | Activity [34]: 145% | Cmax [35]: 600 nM
SMILES: CCCc1cc(C(O)(C(F)(F)F)C(F)(F)F)cc(CCC)c1OCCCCN1C(=O)NC(C)(c2ccc(OC(C)C)cc2)C1=O (configuration not stated)
fold change (FC) [1]: 1.2 | Activity [3]: 75% | Activity [4]: 98% | fold change (FC) [5]: 1.4 | Activity [8]: 86% | Activity [10]: 87% | fold change (FC) [14]: 1.3 | fold change (FC) [15]: 1.5 | fold change (FC) [18]: 1.3 | Activity [20]: 53% | Activity [22]: 91% | fold change (FC) [23]: 0.8 | fold change (FC) [24]: 1.3 | Activity [25]: 45% | Activity [27]: 94% | fold change (FC) [28]: 1 | Activity [30]: 96% | fold change (FC) [32]: 4 | Activity [36]: 84% | Activity [37]: 92%
